Test results: ChEMBL document CHEMBL1122071, “Avermectin acyl derivatives with anthelmintic activity” (1982)

Legend:
Type in all cases: functional
[1] = test system: Teladorsagia circumcincta; experiment: Anthelmintic efficacy against immature (EL4) Ostertagia circumcincta (O. c) in sheep at dose of 0.05 mg/kg administered orally; 0-19%
[2] = test system: Trichostrongylus axei; experiment: Anthelmintic efficacy against Trichostrongylus axei (T.a) in sheep at dose of 0.025 mg/kg administered orally; 20-59%
How it was run: (§1)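 Lambs experimentally infected with mixed gastrointestinal nematodes (H. contortus, O. circumcincta, T. axei, T. colubriformis, C. oncophora, Oe. columbianum) were dosed orally, 1–3 sheep per dose. An untreated infected group of 6 was included, with worm burdens given as the geometric mean number of worms per lamb. Efficacy was scored against adult and, where listed, EL4 stages.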

[3] = test system: Cooperia oncophora; experiment: Anthelmintic efficacy against adult Cooperia oncopphora (C.o) in sheep at dose of 0.025 mg/kg administered orally; 0-19%; how it was run: as §1
[4] = test system: Trichostrongylus axei; experiment: Anthelmintic efficacy against Trichostrongylus axei (T.a) in sheep at dose of 0.05 mg/kg administered orally; details: route oral
How it was run: (§2)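 Lambs were experimentally infected with mixed gastrointestinal nematodes: Haemonchus contortus, Ostertagia circumcincta, Trichostrongylus axei, T. colubriformis, Cooperia oncophora and Oesophagostomum columbianum. Dosing was oral, in mg/kg, with 3 sheep per dose group. An untreated infected group of 6 sheep served as reference, with worm burdens given as the geometric mean per lamb. Immature (EL4) and adult worms were scored separately.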

[5] = test system: Cooperia oncophora; experiment: Anthelmintic efficacy against immature (EL4) Cooperia oncopphora (C.o) in sheep at dose of 0.025 mg/kg administered orally; details: route oral
[6] = test system: Haemonchus contortus; experiment: Anthelmintic efficacy against adult Haemonchus contortus (H.c) in sheep at dose of 0.1 mg/kg administered orally; details: route oral; how it was run: as §1
[7] = test system: Haemonchus contortus; experiment: Anthelmintic efficacy against adult Haemonchus contortus (H.c) in sheep at dose of 0.025 mg/kg administered orally; details: route oral; how it was run: as §2
[8] = test system: Teladorsagia circumcincta; experiment: Anthelmintic efficacy against adult Ostertagia circumcincta (O. c) in sheep at dose of 0.05 mg/kg administered orally; details: route oral; how it was run: as §2
[9] = test system: Cooperia oncophora; experiment: Anthelmintic efficacy against immature (EL4) Cooperia oncopphora (C.o) in sheep at dose of 0.05 mg/kg administered orally; 60-89%
[10] = test system: Oesophagostomum columbianum; experiment: Anthelmintic efficacy against Oseophagostomum columbianum (Oe. c) in sheep at dose of 0.025 mg/kg administered orally; details: route oral; how it was run: as §2
[11] = test system: Teladorsagia circumcincta; experiment: Anthelmintic efficacy against immature (EL4) Ostertagia circumcincta (O. c) in sheep at dose of 0.025 mg/kg administered orally; details: route oral
[12] = test system: Trichostrongylus colubriformis; experiment: Anthelmintic efficacy against Trichostrongylus colubriformis in sheep at dose of 0.1 mg/kg administered orally; details: route oral; how it was run: as §1
[13] = test system: Teladorsagia circumcincta; experiment: Anthelmintic efficacy against adult Ostertagia circumcincta (O. c) in sheep at dose of 0.1 mg/kg administered orally; details: route oral; how it was run: as §1
[14] = test system: Oesophagostomum columbianum; experiment: Anthelmintic efficacy against Oseophagostomum columbianum (Oe. c) in sheep at dose of 0.1 mg/kg administered orally; details: route oral; how it was run: as §1
[15] = test system: Haemonchus contortus; experiment: Anthelmintic efficacy against adult Haemonchus contortus (H.c) in sheep at dose of 0.05 mg/kg administered orally; details: route oral; how it was run: as §2
[16] = test system: Trichostrongylus colubriformis; experiment: Anthelmintic efficacy against Trichostrongylus colubriformis (T.c) in sheep at dose of 0.025 mg/kg administered orally; details: route oral; how it was run: as §1
[17] = test system: Trichostrongylus colubriformis; experiment: Minimal dose necessary to eliminate > 83% of Trichostrongylus colubriformis infection in gerbils
[18] = test system: Trichostrongylus axei; experiment: Anthelmintic efficacy against Trichostrongylus axei (T.a) in sheep at dose of 0.1 mg/kg administered orally; details: route oral; how it was run: as §1
[19] = test system: Teladorsagia circumcincta; experiment: Anthelmintic efficacy against adult Ostertagia circumcincta (O. c) in sheep at dose of 0.025 mg/kg administered orally; details: route oral; how it was run: as §1
[20] = test system: Trichostrongylus colubriformis; experiment: Anthelmintic efficacy against Trichostrongylus colubriformis (T.c) in sheep at dose of 0.05 mg/kg administered orally; details: route oral; how it was run: as §2
[21] = test system: Teladorsagia circumcincta; experiment: Anthelmintic efficacy against immature (EL4) Ostertagia circumcincta (O. c) in sheep at dose of 0.1 mg/kg administered orally; 60-89%
[22] = test system: Oesophagostomum columbianum; experiment: Anthelmintic efficacy against Oseophagostomum columbianum (Oe. c) in sheep at dose of 0.05 mg/kg administered orally; details: route oral; how it was run: as §2
[23] = test system: Cooperia oncophora; experiment: Anthelmintic efficacy against adult Cooperia oncopphora (C.o) in sheep at dose of 0.05 mg/kg administered orally; 0-19%; how it was run: as §1
[24] = test system: Cooperia oncophora; experiment: Anthelmintic efficacy against immature (EL4) Cooperia oncopphora (C.o) in sheep at dose of 0.1 mg/kg administered orally; details: route oral; how it was run: as §2
[25] = test system: Cooperia oncophora; experiment: Anthelmintic efficacy against adult Cooperia oncopphora (C.o) in sheep at dose of 0.1 mg/kg administered orally; 60-89%; how it was run: as §1
[26] = test system: Cooperia oncophora; experiment: Anthelmintic efficacy against adult Cooperia oncopphora (C.o) in sheep at dose of 0.25 mg/kg administered orally; 60-89%; how it was run: as §1
[27] = test system: Trichostrongylus colubriformis; experiment: Anthelmintic efficacy against Trichostrongylus colubriformis (T.c) in sheep at dose of 0.25 mg/kg administered orally; 60-89%; how it was run: as §1
[28] = test system: Haemonchus contortus; experiment: Anthelmintic efficacy against adult Haemonchus contortus (H.c) in sheep at dose of 0.25 mg/kg administered orally; details: route oral; how it was run: as §1
[29] = test system: Teladorsagia circumcincta; experiment: Anthelmintic efficacy against adult Ostertagia circumcincta (O. c) in sheep at dose of 0.25 mg/kg administered orally; 60-89%; how it was run: as §1
[30] = test system: Trichostrongylus axei; experiment: Anthelmintic efficacy against Trichostrongylus axei (T.a) in sheep at dose of 0.25 mg/kg administered orally; 20-59%; how it was run: as §1
[31] = test system: Oesophagostomum columbianum; experiment: Anthelmintic efficacy against Oseophagostomum columbianum (Oe. c) in sheep at dose of 0.25 mg/kg administered orally; details: route oral; how it was run: as §1
[32] = test system: Teladorsagia circumcincta; experiment: Anthelmintic efficacy against immature (EL4) Ostertagia circumcincta (O. c) in sheep at dose of 0.025 mg/kg administered orally; 0-19%
[33] = test system: Cooperia oncophora; experiment: Anthelmintic efficacy against immature (EL4) Cooperia oncopphora (C.o) in sheep at dose of 0.05 mg/kg administered orally; 20-59%
[34] = test system: Teladorsagia circumcincta; experiment: Anthelmintic efficacy against adult Ostertagia circumcincta (O. c) in sheep at dose of 0.025 mg/kg administered orally; 60-89%; how it was run: as §1
[35] = test system: Cooperia oncophora; experiment: Anthelmintic efficacy against immature (EL4) Cooperia oncopphora (C.o) in sheep at dose of 0.1 mg/kg administered orally; 20-59%
[36] = test system: Haemonchus contortus; experiment: Anthelmintic efficacy against adult Haemonchus contortus (H.c) in sheep at dose of 0.025 mg/kg administered orally; 0-19%; how it was run: as §1
[37] = test system: Teladorsagia circumcincta; experiment: Anthelmintic efficacy against immature (EL4) Ostertagia circumcincta (O. c) in sheep at dose of 0.1 mg/kg administered orally; 0-19
[38] = test system: Trichostrongylus colubriformis; experiment: Anthelmintic efficacy against Trichostrongylus colubriformis (T.c) in sheep at dose of 0.025 mg/kg administered orally; 0-19%; how it was run: as §1
[39] = test system: Cooperia oncophora; experiment: Anthelmintic efficacy against adult Cooperia oncopphora (C.o) in sheep at dose of 0.1 mg/kg administered orally; 0-19%; how it was run: as §1
[40] = test system: Oesophagostomum columbianum; experiment: Anthelmintic efficacy against Oseophagostomum columbianum (Oe. c) in sheep at dose of 0.05 mg/kg administered orally; 60-89%; how it was run: as §1
[41] = test system: Trichostrongylus axei; experiment: Anthelmintic efficacy against Trichostrongylus axei (T.a) in sheep at dose of 0.025 mg/kg administered orally; 0-19%; how it was run: as §1
[42] = test system: Haemonchus contortus; experiment: Anthelmintic efficacy against immature (EL4) Haemonchus contortus (H.c) in sheep at dose of 0.1 mg/kg administered orally; details: route oral; how it was run: as §2
[43] = test system: Teladorsagia circumcincta; experiment: Anthelmintic efficacy against adult Ostertagia circumcincta (O. c) in sheep at dose of 0.05 mg/kg administered orally; 60-89%; how it was run: as §1
[44] = test system: Cooperia oncophora; experiment: Anthelmintic efficacy against immature (EL4) Cooperia oncopphora (C.o) in sheep at dose of 0.025 mg/kg administered orally; 20-59%
[45] = test system: Trichostrongylus colubriformis; experiment: Anthelmintic efficacy against Trichostrongylus colubriformis (T.c) in sheep at dose of 0.05 mg/kg administered orally; 60-89%; how it was run: as §1
[46] = test system: Trichostrongylus axei; experiment: Anthelmintic efficacy against Trichostrongylus axei (T.a) in sheep at dose of 0.05 mg/kg administered orally; 60-89%; how it was run: as §1
[47] = test system: Haemonchus contortus; experiment: Anthelmintic efficacy against adult Haemonchus contortus (H.c) in sheep at dose of 0.05 mg/kg administered orally; 60-89%; how it was run: as §1
[48] = test system: Haemonchus contortus; experiment: Anthelmintic efficacy against immature (EL4) Haemonchus contortus (H.c) in sheep at dose of 0.05 mg/kg administered orally; 60-89%
[49] = test system: Oesophagostomum columbianum; experiment: Anthelmintic efficacy against Oseophagostomum columbianum (Oe. c) in sheep at dose of 0.025 mg/kg administered orally; 60-89%; how it was run: as §1
[50] = test system: Trichostrongylus colubriformis; experiment: Anthelmintic efficacy against Trichostrongylus colubriformis (T.c) in sheep at dose of 0.1 mg/kg administered orally; details: route oral; how it was run: as §2
[51] = test system: Haemonchus contortus; experiment: Anthelmintic efficacy against immature (EL4) Haemonchus contortus (H.c) in sheep at dose of 0.025 mg/kg administered orally; 20-59%

CC[C@H](C)[C@H]1O[C@]2(C=C[C@@H]1C)C[C@@H]1C[C@@H](C/C=C(\C)[C@@H](O[C@H]3C[C@@H](OC)[C@@H](O[C@H]4C[C@@H](OC)[C@@H](OC(C)=O)[C@H](C)O4)[C@H](C)O3)[C@@H](C)/C=C/C=C3\CO[C@@H]4[C@H](O)C(C)=C[C@@H](C(=O)O1)[C@]34O)O2
>90%: Efficacy [4] | Efficacy [6] | Efficacy [7] | Efficacy [8] | Efficacy [10] | Efficacy [12] | Efficacy [13] | Efficacy [14] | Efficacy [15] | Efficacy [16] | Efficacy [18] | Efficacy [19] | Efficacy [20] | Efficacy [22] | Efficacy [24]
20%: Efficacy [2]
0.031 mg/kg: Dose [17]
0%: Efficacy [1] | Efficacy [3] | Efficacy [23]
19%: Efficacy [11]
89%: Efficacy [5]
60%: Efficacy [9] | Efficacy [21] | Efficacy [25]

CC[C@H](C)[C@H]1O[C@]2(CC(OC(C)=O)[C@@H]1C)C[C@@H]1C[C@@H](C/C=C(\C)[C@@H](OC3CC(OC)C(OC4CC(OC)C(OC(C)=O)C(C)O4)C(C)O3)[C@@H](C)/C=C/C=C3\CO[C@@H]4[C@H](OC)C(C)=C[C@@H](C(=O)O1)[C@]34O)O2 (stereo not given in full)
60%: Efficacy [26] | Efficacy [27] | Efficacy [29]
0.5 mg/kg: Dose [17]
>90%: Efficacy [28] | Efficacy [31]
20%: Efficacy [30]

CC[C@H](C)[C@H]1O[C@]2(CC(O)[C@@H]1C)C[C@@H]1C[C@@H](C/C=C(\C)[C@@H](OC3CC(OC)C(OC4CC(OC)C(O)C(C)O4)C(C)O3)[C@@H](C)/C=C/C=C3\CO[C@@H]4[C@H](OC)C(C)=C[C@@H](C(=O)O1)[C@]34O)O2 (stereo not given in full) [AVERMECTIN A2]
>90%: Efficacy [6] | Efficacy [42] | Efficacy [13] | Efficacy [14] | Efficacy [18] | Efficacy [50]
0.05 mg/kg: Dose [17]
0%: Efficacy [1] | Efficacy [32] | Efficacy [3] | Efficacy [36] | Efficacy [37] | Efficacy [38] | Efficacy [39] | Efficacy [41] | Efficacy [23]
20%: Efficacy [33] | Efficacy [35] | Efficacy [44] | Efficacy [51]
60%: Efficacy [34] | Efficacy [40] | Efficacy [43] | Efficacy [45] | Efficacy [46] | Efficacy [47] | Efficacy [48] | Efficacy [49]
